# Rows were chosen to be rich in hits. Some 2.2% of all compounds tested hit in one or more screens of this group.
# FGF22 binding: shifts melting point of recombinant human FGF22; Q9HCT0; recombinant FGF22 thermal shift, SYPRO orange fluorescence; percent of sucrose octasulfate shift, DMSO zero; activity (Tm shift, normalised), % at 9.99 µM; 340,000 tested, 1.5% active;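 active means mean Tm shift, scaled 0 neutral to 100 positive control, at about 1.3% or above, every replicate too, limit read from the data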
# Target sequence (Q9HCT0 whole entry, looked up): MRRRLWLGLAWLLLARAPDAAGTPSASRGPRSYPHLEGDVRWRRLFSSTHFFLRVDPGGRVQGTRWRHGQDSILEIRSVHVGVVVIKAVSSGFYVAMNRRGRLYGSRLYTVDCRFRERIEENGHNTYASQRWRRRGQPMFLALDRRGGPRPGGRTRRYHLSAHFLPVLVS
# NR2E3 ag-1: NR2E3 (human) agonism | inhibition of corepressor binding, % at 4.78 µM | 320,000 tested, 0.12% active | GST-NR2E3/biotin-RetCOR TR-FRET, 1536-well;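 active means percent inhibition above the cutoff of mean plus 3 SD of all tested compounds, set per screening campaign, cut at about 20% in these data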
#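 System: GST-tagged NR2E3 plus biotinylated RetCOR corepressor; Amount: 1.35 nM GST-tagged NR2E3 final; Dosing: single nominal compound dose of 4.8 µM; Schedule: 5 h incubation at 4 °C; Technique: TR-FRET with europium anti-GST and streptavidin-D2, 340 nm excitation; Controls: biotin wells as high control, 0.6% DMSO wells as low control.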
# miR-122 sensor: blocks miR-122 activity in Huh7 sensor cells; 340,000 tested, 0.3% active; activation (reporter increase), % at 12.5 µM; Huh7 miR-122 Renilla luciferase sensor, 48 h; neutral wells = 0, positive control = 100;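 active means mean replicate activation score at least 90 and every replicate individually at or above 90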;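 further: higher luciferase means less miR-122 activity so hits act as miR-122 inhibitors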
# 697 NFkB inh: inhibitors of the PMA/ionomycin-induced NF-kB reporter in 697 B cells; 330,000 tested, 0.33% active; inhibition, % at 4 µM; AID 435022; 697 B-cell NF-kB luciferase reporter, 16 h; in the data active means inhibition above about 35%
# Jurkat NFkB inh: lowers PMA/ionomycin-induced NF-kB signal in Jurkat cells; PMA/ionomycin-induced NF-kB luciferase reporter, luminescence; inhibition, % at 4 µM; 330,000 tested, 0.53% active; AID 435003; in the data active means inhibition above about 50%
# NR2E3 ag-2: activates human NR2E3 receptor; Q9Y5X4; CHO-S Gal4-NCOR/VP16-NR2E3 two-hybrid, luciferase; inhibition of corepressor binding, % at 3.98 µM; 360,000 tested, 0.35% active;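 active means inhibition above the mean of all tested compounds plus 3 SD, cut at about 70% in these data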;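 further: higher means lower luciferase signal from less NR2E3 corepressor binding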
# A number is an active result; - = inactive; ? = inconclusive; . = no result shown.
SMILES,FGF22 binding,NR2E3 ag-1,miR-122 sensor,697 NFkB inh,Jurkat NFkB inh,NR2E3 ag-2
CC(=O)Nc1nc(C)c(-c2csc(Nc3cccc(C(C)=O)c3)n2)s1,-,-,.,-,-,-
COc1ccc(S(=O)(=O)Nc2cccc3c2O[C@H](CN(C)S(=O)(=O)c2cccs2)[C@@H](C)CN([C@@H](C)CO)C3=O)cc1,-,.,-,.,.,.
CC(C)NC(=O)N(C)C[C@H]1Oc2ccc(NC(=O)Cn3cnnn3)cc2C(=O)N([C@@H](C)CO)C[C@H]1C,.,.,-,.,.,.
CC[n+]1oc(-c2ccccc2)cc1C,43,-,-,-,-,-
Cc1noc(C)c1S(=O)(=O)Nc1cccc2c1O[C@H](CN(C)S(=O)(=O)c1cn(C)cn1)[C@H](C)CN([C@H](C)CO)C2=O,-,.,-,.,.,.
Cc1cc(N/N=C/c2ccc(Cl)cc2)nc(NCc2ccccc2)n1,1.6,-,.,-,-,-
C/C=C/c1ccc2c(c1)O[C@@H](CN(C)C(=O)c1cccc(F)c1)[C@H](C)CN([C@@H](C)CO)S2(=O)=O,-,.,-,.,.,.
Cc1cc(C)n2c(SCC(O)=C(C#N)c3nc4ccccc4[nH]3)nnc2n1,-,.,-,.,.,-
C[C@H]1CN([C@@H](C)CO)C(=O)CCCn2cc(nn2)CO[C@H]1CN(C)C(=O)Nc1ccc2c(c1)OCO2,.,.,-,.,.,.
CCN(Cc1ccccc1)C(=O)CSc1nncn1C,43.3,-,.,-,-,-
O=C(/C=C/c1ccc(Br)cc1)NC(=S)N1CCOCC1,44,-,.,-,-,-
Cn1cnc(S(=O)(=O)N[C@H]2C=C[C@@H](CC(=O)Nc3ccccc3)O[C@@H]2CO)c1,-,.,.,.,.,.
COCCSc1ccccc1C(=O)N1CCc2ccccc2C1,43,-,-,-,-,-
COc1ccc(S(=O)(=O)NCCSC(C)(C)C)c(Cl)c1Cl,.,-,253,-,-,-
O=C(CSc1nc2ccccc2[nH]1)NCc1ccc(F)cc1,43,-,-,-,-,-
CCOC(=O)c1cc(-c2ccccc2)nn1CC1CC(c2cccnc2)=NO1 (configuration not stated),-,-,-,-,-,-
COc1ccc(NC(=O)Nc2ccc3c(c2)C(=O)N([C@H](C)CO)C[C@H](C)[C@H](CN(C)Cc2ccc(Oc4ccccc4)cc2)O3)cc1,-,.,-,.,.,.
Cc1cccc(-c2ccc([C@H]3[C@@H](CO)N4CCCCN(S(=O)(=O)c5cccc(C)c5)C[C@H]34)cc2)c1,-,.,-,.,.,.
O=C(NCc1ccc(F)cc1)Nc1cccc(Cl)c1,43.7,-,.,-,-,-
CO[C@@H]1CN(C)C(=O)c2cc(NC(C)=O)ccc2OC[C@@H](C)N(S(=O)(=O)c2cn(C)cn2)C[C@H]1C,-,.,.,.,.,.
Cc1cc(=O)[nH]c(CN2CCOCC2)n1,43,-,-,-,-,-
C[C@@H]1CN([C@@H](C)CO)C(=O)c2cccc(NS(=O)(=O)c3ccc(Cl)cc3)c2O[C@H]1CN(C)C(=O)Nc1ccc2c(c1)OCO2,-,.,-,.,.,.
Cc1ccc(/C=N\NC(=O)COc2ccc(C)cc2[N+](=O)[O-])cc1,43,-,.,-,-,-
CC1=C(C#N)C(=O)N(C2CCS(=O)(=O)C2)C(=O)/C1=C\c1ccco1 (configuration not stated),.,27.4,.,-,-,.
COc1cc(S(=O)(=O)Nc2ccc3cn[nH]c3c2)ccc1Cl,44,-,-,-,-,-
SMILES,FGF22 binding,NR2E3 ag-1,miR-122 sensor,697 NFkB inh,Jurkat NFkB inh,NR2E3 ag-2
C[C@H]1CN([C@@H](C)CO)S(=O)(=O)c2ccc(/C=C/c3ccccc3)cc2O[C@@H]1CN(C)C(=O)c1ccncc1,-,.,-,.,.,.
Cc1ccc(S(=O)(=O)C(NC(=O)c2ccccc2)=C(Cl)Cl)cc1,.,-,-,-,-,-
CC1CCCC(NC(=O)CN(C)S(=O)(=O)c2cnc[nH]2)C1C (configuration not stated),43,-,-,-,-,-
CS(=O)(=O)N1CC2(C1)[C@@H](c1ccccc1)[C@H](CO)N2Cc1ccccn1,-,.,.,.,.,.
C[C@@H]1CN([C@@H](C)CO)C(=O)c2cc(NC(=O)C3CCCCC3)ccc2O[C@@H](C)CCCCO[C@H]1CN(C)C(=O)Cc1ccccc1,-,.,-,.,.,.
Cc1ccc(NS(=O)(=O)c2ccc(-c3cnc(C4CC4)o3)cc2)cc1,-,-,?,-,-,-
C[C@H]1CN([C@@H](C)CO)C(=O)c2cc(NC(=O)CCN3CCOCC3)ccc2O[C@@H]1CN(C)Cc1ccc2c(c1)OCO2,-,.,-,.,.,.

# Source: PubChem BioAssay
